Test results published in ChEMBL document CHEMBL2062401, “New pyrimido[5,4-e]pyrrolo[1,2-c]pyrimidines: synthesis, 2D-QSAR, anti-inflammatory, analgesic and ulcerogenicity studies” (Eur J Med Chem, 2012).

How the values were obtained:
[1] = test system: Rattus norvegicus; assay: Antiinflammatory activity in Wistar albino rat assessed as inhibition of carrageenan-induced paw edema at 0.029 mmol/kg, po dosed 1 hr before carrageenan challenge measured 1 hr post carrageenan-induced inflammation; type: functional
In short: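 Wistar albino rats of both sexes, 120–150 g, six per group, food withdrawn the day before. Given orally 0.029 mmol/kg in saline with a few drops of Tween 80, by stomach tube, 1 h before subplantar s.c. carrageenan (0.1 ml of 1%) into the right hind paw. Paw thickness measured at 1, 2, 3 and 4 h against baseline. % inhibition = 100 × (1 − Vt/Vc).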

[2] = test system: Mus musculus; assay: Analgesic activity in Swiss albino mouse assessed as inhibition of acetic acid-induced writhing at 0.029 mmol/kg. po dosed 1 hr before acetic acid challenge and measured during 30 mins post acetic acid challenge relative to indomethacin; type: functional; conditions: read-out: INH
In short: (§1)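 Swiss albino mice of either sex, 18–22 g, six per group. Oral suspension at 0.029 mmol/kg given 1 h before 0.3 ml of 1% acetic acid i.p. Contractions counted for 30 min, starting 5 min after injection. % protection = (n − n')/n × 100 against control writhing. Potency% = % inhibition of test / % inhibition of indomethacin × 100. Mean ± SEM, ANOVA with post hoc test.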

[3] = test system: Mus musculus; assay: Analgesic activity in Swiss albino mouse assessed as inhibition of acetic acid-induced writhing at 0.029 mmol/kg. po dosed 1 hr before acetic acid challenge and measured during 30 mins post acetic acid challenge; type: functional; in short: as §1
[4] = test system: Rattus norvegicus; assay: Gastrointestinal toxicity in Wistar albino rat assessed as incidence of stomach ulceration at 0.029 mmol/kg, po; type: organism-based; conditions: in vivo
In short: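 Rats given single oral dose suspended in saline with few drops Tween 80 (groups of 6); killed under deep ether anaesthesia 5 h after treatment; stomach opened along greater curvature and examined for lesions or bleeding; ulceration expressed as number of rats affected per group.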

[5] = test system: Rattus norvegicus; assay: Antiinflammatory activity in Wistar albino rat assessed as inhibition of carrageenan-induced paw edema at 0.029 mmol/kg, po dosed 1 hr before carrageenan challenge measured 2 hrs post carrageenan-induced inflammation
[6] = test system: Rattus norvegicus; assay: Antiinflammatory activity in Wistar albino rat assessed as inhibition of carrageenan-induced paw edema at 0.029 mmol/kg, po dosed 1 hr before carrageenan challenge measured 3 hrs post carrageenan-induced inflammation
[7] = Lipophilicity, log P of the compound; type: physicochemical; conditions: octanol/water
[8] = test system: Rattus norvegicus; assay: Antiinflammatory activity in Wistar albino rat assessed as inhibition of carrageenan-induced paw edema at 0.029 mmol/kg, po dosed 1 hr before carrageenan challenge measured 4 hrs post carrageenan-induced inflammation
[9] = test system: Rattus norvegicus; assay: Gastrointestinal toxicity in Wistar albino rat assessed as incidence of stomach ulceration at 0.029 mmol/kg, po followed by another two compound doses in second and third days measured on fourth day post dose by acute ulcerogenicity study; type: organism-based; conditions: in vivo
In short: (§2)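 Adult Wistar rats of both sexes, 120–150 g, groups of 6, fasted 20 h; oral dose suspended in 1% Tween (vehicle group 1% Tween); fasted 2 h, fed 2 h, fasted 20 h; further doses on days 2 and 3. Scored: % incidence/10, mean ulcers per rat, mean severity score; ulcer index = sum of the three.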

[10] = test system: Rattus norvegicus; assay: Gastrointestinal toxicity in Wistar albino rat assessed as stomach ulcer index at 0.029 mmol/kg, po followed by another two compound doses in second and third days measured on fourth day post dose by acute ulcerogenicity study; type: organism-based; conditions: in vivo; in short: as §2

| Compound | inhibition in vivo at 29 µmol/kg [1] [%] | writhing inhibition relative to indomethacin (potency %) at 29 µmol/kg [2] [%] | inhibition in vivo at 29 µmol/kg [3] [%] | Activity [4] | inhibition in vivo at 29 µmol/kg [5] [%] | inhibition in vivo at 29 µmol/kg [6] [%] | logP [7] | inhibition in vivo at 29 µmol/kg [8] [%] | Activity [9] [%] | UI [10] |
| --- | --- | --- | --- | --- | --- | --- | --- | --- | --- | --- |
| C/C(=N\NC(=O)c1nc2c(c(=O)[nH]1)C1CCCN1C(=O)N2c1ccccc1)c1ccc(Cl)cc1 (stereo not drawn) | 43 | 94 | 62.1 | Toxic | 50 | 51 | 3.29 | 57 | – | – |
| Cc1cc(=O)n(C(=O)c2nc3c(c(=O)[nH]2)C2CCCN2C(=O)N3c2ccccc2)[nH]1 (stereo not drawn) | 57 | 92.2 | 61 | Non-toxic | 34 | 57 | 0.772 | 62 | – | – |
| O=C(NN=C(c1ccccc1)c1ccccc1)c1nc2c(c(=O)[nH]1)C1CCCN1C(=O)N2c1ccccc1 (stereo not drawn) | 44 | 124 | 81.9 | Non-toxic | 51 | 51 | 5.52 | 53 | – | – |
| Cc1cc(C)n(C(=O)c2nc3c(c(=O)[nH]2)C2CCCN2C(=O)N3c2ccccc2)n1 (stereo not drawn) | 58 | 94 | 62.1 | Non-toxic | 57 | 65 | 1.46 | 67 | – | – |
| COc1ccc(/C=N/NC(=O)c2nc3c(c(=O)[nH]2)C2CCCN2C(=O)N3c2ccccc2)cc1O (stereo not drawn) | 18 | 66.2 | 43.8 | Non-toxic | 15 | 46 | 2.42 | 46 | – | – |
| O=C(N/N=C/c1ccc(Cl)cc1)c1nc2c(c(=O)[nH]1)C1CCCN1C(=O)N2c1ccccc1 (stereo not drawn) | 54 | 52.7 | 34.8 | Non-toxic | 32 | 44 | 3.36 | 38 | – | – |
| CCOC(=O)c1nc2c(c(=O)[nH]1)C1CCCN1C(=O)N2c1ccccc1 (stereo not drawn) | 71 | 44.5 | 29.4 | Non-toxic | 67 | 68 | 2.02 | 66 | – | – |
| CCO/C=N/NC(=O)c1nc2c(c(=O)[nH]1)C1CCCN1C(=O)N2c1ccccc1 (stereo not drawn) | 47 | 37.7 | 24.9 | Non-toxic | 55 | 64 | 1.44 | 55 | – | – |
| NNC(=O)c1nc2c(c(=O)[nH]1)C1CCCN1C(=O)N2c1ccccc1 (stereo not drawn) | 56 | 48.7 | 32.2 | Toxic | 45 | 50 | -0.487 | 56 | – | – |
| Nc1cc(=O)[nH]n1C(=O)c1nc2c(c(=O)[nH]1)C1CCCN1C(=O)N2c1ccccc1 (stereo not drawn) | 50 | 106 | 70.3 | Non-toxic | 20 | 45 | 0.517 | 50 | – | – |
| CCOC(=O)C/C(C)=N/NC(=O)c1nc2c(c(=O)[nH]1)C1CCCN1C(=O)N2c1ccccc1 (stereo not drawn) | 45 | 1.77 | 1.17 | Non-toxic | 41 | 47 | 1.28 | 52 | – | – |
| Cc1ccc(-c2cc(C(F)(F)F)nn2-c2ccc(S(N)(=O)=O)cc2)cc1 [CELECOXIB] | 54 | – | – | Toxic | 34 | 47 | – | 48 | 6.66 | 11.13 |
| O=C(O)c1nc2c(c(=O)[nH]1)C1CCCN1C(=O)N2c1ccccc1 (stereo not drawn) | 68 | 97.8 | 64.7 | Toxic | 56 | 66 | 0.661 | 72 | – | – |
| CC(C)=NNC(=O)c1nc2c(c(=O)[nH]1)C1CCCN1C(=O)N2c1ccccc1 (stereo not drawn) | 26 | 89 | 58.8 | Non-toxic | 23 | 35 | – | 36 | – | – |
| O=C(N/N=C/c1ccccc1O)c1nc2c(c(=O)[nH]1)C1CCCN1C(=O)N2c1ccccc1 (stereo not drawn) | 53 | 104 | 68.9 | Toxic | 34 | 46 | 2.46 | 47 | – | – |
| COc1ccc2c(c1)c(CC(=O)O)c(C)n2C(=O)c1ccc(Cl)cc1 [INDOMETHACIN] | 57 | – | 66.1 | Toxic | 39 | 47 | – | 51 | 10 | 14.73 |
| O=C(N/N=C/c1ccccc1)c1nc2c(c(=O)[nH]1)C1CCCN1C(=O)N2c1ccccc1 (stereo not drawn) | 68 | 87.2 | 57.6 | Toxic | 41 | 53 | 3.35 | 50 | – | – |
| COc1ccc(/C=N/NC(=O)c2nc3c(c(=O)[nH]2)C2CCCN2C(=O)N3c2ccccc2)cc1 (stereo not drawn) | 51 | 109 | 71.8 | Non-toxic | 21 | 44 | 2.76 | 47 | – | – |
| C/C(=N\NC(=O)c1nc2c(c(=O)[nH]1)C1CCCN1C(=O)N2c1ccccc1)c1ccccc1 (stereo not drawn) | 61 | 102 | 67.5 | Toxic | 44 | 53 | 3.28 | 61 | – | – |
| O=C1CC(O)=NN1C(=O)c1nc2c(c(=O)[nH]1)C1CCCN1C(=O)N2c1ccccc1 (stereo not drawn) | 68 | 93.6 | 61.9 | Non-toxic | 44 | 49 | 0.693 | 65 | – | – |
